Measurements as given in ChEMBL document CHEMBL3271971, “Antineoplastic and biochemical properties of arylsulfonylhydrazones of 2-formylpyridine N-oxide” (J Med Chem, 1976).

Experiments:
[1] = Antineoplastic activity against mouse S180A cells allografted in CD-1 mouse assessed as maximum dose required for increase in mouse survival administered qd for 6 days; assay type: functional
[2] = Antineoplastic activity against mouse S180A cells allografted in CD-1 mouse assessed as mouse survival at maximum effective dose administered qd for 6 days measured for 50 days relative to control; assay type: functional
Outline: (§1)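 Sarcoma 180 ascites cells were transplanted from a donor mouse bearing a 7-day tumour. Each agent was tested at 10–60 mg/kg/day, once daily for six consecutive days, starting 24 h after transplantation, in groups of 5–10 mice. Pooled untreated controls totalled 40 mice. Mice surviving beyond 50 days were counted as 50-day survivors, and body-weight change over therapy served as the toxicity index.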

Ehrlich [3] = experiment: Antineoplastic activity against mouse EAC cells allografted in CD-1 mouse assessed as average survival at 20 mg/kg administered qd for 6 days (reference value: 14.4 +/- 1.2 days); assay type: functional
Outline: (§2)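 Ascitic tumours were transplanted from an appropriate donor mouse carrying a 7-day tumour growth. Drug was given at 10–60 mg/kg/day for six consecutive days. Sensitivity was judged by prolongation of survival time relative to untreated tumour-bearing controls. Mice were weighed throughout, and percentage weight change from onset to end of therapy indicated toxicity.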

Mus musculus [4] = experiment: Toxicity in C3H mouse allografted with mouse Hepa129 cells assessed as change in body weight at 40 mg/kg administered qd for 6 days (reference value: 13.5%); assay type: organism-based; set-up: dose 40 mg/kg; details: in vivo, 144 h
Outline: (§3)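 Ascitic tumors were transplanted from a donor mouse bearing a 7-day tumor. Daily doses were given for six consecutive days. Percentage body-weight change from onset to termination of therapy served as the index of drug toxicity.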

Mus musculus [5] = experiment: Effect on DNA synthesis in tumor of CD-1 mouse allografted with mouse S180A cells assessed as [3H]-thymidine incorporation at 80 mg/kg, ip pretreated for 1 hr followed by radiotracer-addition measured after 1 hr relative to control; assay type: functional; details: route intraperitoneal
Outline: (§4)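 Sarcoma 180 ascites cells implanted 6 days earlier. Mice received a single ip dose of 10–80 mg/kg, then 1 h later an ip tracer: 200 μg thymidine-3H, 200 μg uridine-3H or 125 μg DL-leucine-14C. Tracer was incorporated for 1 h. Specific activity of tumor-cell DNA, RNA or protein is expressed as % of untreated controls. Values are means of 4-16 mice, each analyzed separately.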

Mus musculus [6] = experiment: Effect on DNA synthesis in tumor of CD-1 mouse allografted with mouse S180A cells assessed as [3H]-thymidine incorporation at 20 mg/kg, ip pretreated for 1 hr followed by radiotracer-addition measured after 1 hr relative to control; assay type: functional; details: route intraperitoneal; outline: as §4
Mus musculus [7] = experiment: Effect on RNA synthesis in tumor of CD-1 mouse allografted with mouse S180A cells assessed as [3H]-uridine incorporation at 80 mg/kg, ip pretreated for 3 hrs followed by radiotracer-addition measured after 1 hr relative to control; assay type: functional; details: route intraperitoneal
Outline: (§5)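 Mice bearing 6-day Sarcoma 180 ascites implants received a single ip dose of 80 mg/kg. At the stated pretreatment time they were given ip tracer: 200 μg thymidine-3H, 200 μg uridine-3H or 125 μg DL-leucine-14C. After 1 h of incorporation, specific radioactivity of DNA, RNA or protein was read as % of control incorporation.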

Mus musculus [8] = experiment: Toxicity in CD-1 mouse allografted with mouse S180A cells assessed as change in body weight at maximum effective dose administered qd for 6 days (reference value: 23.2%); assay type: organism-based; details: 144 h
Mus musculus [9] = experiment: Effect on RNA synthesis in tumor of CD-1 mouse allografted with mouse S180A cells assessed as [3H]-uridine incorporation at 10 mg/kg, ip pretreated for 1 hr followed by radiotracer-addition measured after 1 hr relative to control; assay type: functional; details: route intraperitoneal; outline: as §4
Mus musculus [10] = experiment: Toxicity in CD-1 mouse allografted with mouse S180A cells assessed as change in body weight at 20 mg/kg administered qd for 6 days (reference value: 23.2%); assay type: organism-based; set-up: dose 20 mg/kg; details: in vivo, 144 h
[11] = Antineoplastic activity against mouse Hepa129 cells allografted in C3H mouse assessed as average survival at 40 mg/kg administered qd for 6 days (reference value: 18 +/- 0.6 days); assay type: functional; outline: as §2
Ehrlich [12] = experiment: Antineoplastic activity against mouse EAC cells allografted in CD-1 mouse assessed as average survival at 40 mg/kg administered qd for 6 days (reference value: 14.4 +/- 1.2 days); assay type: functional; outline: as §2
[13] = Antineoplastic activity against mouse S180A cells allografted in CD-1 mouse assessed as average survival at maximum effective dose administered qd for 6 days (reference value: 12.5 +/- 0.3 days); assay type: functional; outline: as §1
Mus musculus [14] = experiment: Effect on RNA synthesis in tumor of CD-1 mouse allografted with mouse S180A cells assessed as [3H]-uridine incorporation at 80 mg/kg, ip pretreated for 12 hrs followed by radiotracer-addition measured after 1 hr relative to control; assay type: functional; details: route intraperitoneal; outline: as §5
Mus musculus [15] = experiment: Effect on DNA synthesis in tumor of CD-1 mouse allografted with mouse S180A cells assessed as [3H]-thymidine incorporation at 80 mg/kg, ip pretreated for 3 hrs followed by radiotracer-addition measured after 1 hr relative to control; assay type: functional; details: route intraperitoneal; outline: as §5
Mus musculus [16] = experiment: Effect on protein synthesis in tumor of CD-1 mouse allografted with mouse S180A cells assessed as [14C]-leucine incorporation at 80 mg/kg, ip pretreated for 6 hrs followed by radiotracer-addition measured after 1 hr relative to control; assay type: functional; details: route intraperitoneal; outline: as §5
Mus musculus [17] = experiment: Effect on DNA synthesis in tumor of CD-1 mouse allografted with mouse S180A cells assessed as [3H]-thymidine incorporation at 80 mg/kg, ip pretreated for 12 hrs followed by radiotracer-addition measured after 1 hr relative to control; assay type: functional; details: route intraperitoneal; outline: as §5
Mus musculus [18] = experiment: Effect on DNA synthesis in tumor of CD-1 mouse allografted with mouse S180A cells assessed as [3H]-thymidine incorporation at 40 mg/kg, ip pretreated for 1 hr followed by radiotracer-addition measured after 1 hr relative to control; assay type: functional; details: route intraperitoneal; outline: as §4
Mus musculus [19] = experiment: Toxicity in CD-1 mouse allografted with mouse S180A cells assessed as change in body weight at 60 mg/kg administered qd for 6 days (reference value: 23.2%); assay type: organism-based; set-up: dose 60 mg/kg; details: in vivo, 144 h
[20] = Antineoplastic activity against mouse S180A cells allografted in CD-1 mouse assessed as mouse survival at 40 mg/kg administered qd for 6 days measured for 50 days relative to control; assay type: functional; outline: as §2
[21] = Antineoplastic activity against mouse S180A cells allografted in CD-1 mouse assessed as average survival at maximum effective dose administered qd for 6 days relative to control; assay type: functional; outline: as §1
[22] = Antineoplastic activity against 1-formylisoquinoline thiosemicarbazone-resistant mouse S180A cells allografted in CD-1 mouse assessed as average survival at 40 mg/kg administered qd for 6 days (reference value: 14.4 +/- 0.9 days); assay type: functional; outline: as §2
Ehrlich [23] = experiment: Antineoplastic activity against mouse EAC cells allografted in CD-1 mouse assessed as average survival at 60 mg/kg administered qd for 6 days (reference value: 14.4 +/- 1.2 days); assay type: functional; outline: as §2
L1210 = experiment: Antineoplastic activity against mouse L1210 cells allografted in BDF1 mouse assessed as average survival at 40 mg/kg administered qd for 6 days (reference value: 8.2 +/- 0.4 days); assay type: functional; outline: as §2
Mus musculus [24] = experiment: Toxicity in CD-1 mouse allografted with mouse EAC cells assessed as change in body weight at 40 mg/kg administered qd for 6 days (reference value: 26.8%); assay type: organism-based, Ehrlich; set-up: dose 40 mg/kg; details: in vivo, 144 h; outline: as §3

In the case of `Cc1ccc(S(=O)(=O)N/N=C/c2cccc[n+]2[O-])cc1`, the Activity [1] is reported as 60 mg/kg, the Survival [2] is reported as 0% and the Survival (Ehrlich [3]) is reported as 34.6 days. It also gave an Activity (Mus musculus [4]) of 2.3%, an Activity (Mus musculus [5]) of 59% and an Activity (Mus musculus [6]) of 71%. It also gave an Activity (Mus musculus [7]) of 62%, an Activity (Mus musculus [8]) of -8% and an Activity (Mus musculus [9]) of 74%. The Activity (Mus musculus [10]) was 21.6%, the Survival [11] was 24.8 days and the Survival (Ehrlich [12]) was 47 days. For the same compound, the Survival [13] was 38.4 days, the Activity (Mus musculus [14]) was 102% and the Activity (Mus musculus [15]) was 53%. It also gave an Activity (Mus musculus [16]) of 89%, an Activity (Mus musculus [17]) of 57% and an Activity (Mus musculus [18]) of 67%. The Activity (Mus musculus [19]) was -8%, the survival at 40 mg/kg [20] was 20% and the T/C [21] was 307%. The Survival [22] was 24.4 days, the Survival (Ehrlich [23]) was 40.8 days and the Survival (L1210) was 9.2 days. The Activity (Mus musculus [24]) was -3.3%.
